Source: paper PMC3902791 (Molecular imaging and biology : MIB : the official …, 2012)
Entries after “also recorded” stand apart in the source; their conditions may differ.

Assays:
[1] = Radio-HPLC analysis of radiolabeled metabolites in blood plasma and urine; type: in vivo, rhesus macaques
Procedure, shortened: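 Plasma was ultrafiltered, then run on radio-HPLC (Supelcogel C-610H column, 20 mM phosphoric acid, 0.5 mL/min, UV plus radioactivity detection). Peaks were identified with cold fluorocitrate and fluoride standards, and fractions were taken from peak areas. Urine was collected by Foley catheter, which was clamped until after the second whole-body scan. It was collected at 120–150 min, gamma-counted and analysed by the same HPLC.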

[2] = Dynamic and whole-body PET imaging of pharmacokinetics and biodistribution; type: in vivo, rhesus macaques
Procedure, shortened: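 ECAT HR+ scanner; 10-min transmission scan, then i.v. radiotracer (165.4 ± 28.5 MBq). Lower thorax to upper abdomen was imaged dynamically for 0–30 min in 2D mode, 29 frames (20×15 s, 5×1 min, 4×5 min). Three whole-body static scans followed at 40, 100 and 170 min (3-min transmission, 5-min emission, 4–5 beds). OSEM reconstruction with attenuation, scatter, random and dead-time correction. 3D VOIs gave organ %ID/g time–activity curves.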

[3] = tested on: rhesus macaques; test: ECG monitoring for acute toxicity during PET imaging; type: in vivo
Procedure, shortened: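 Animals were anaesthetised (atropine 0.04 mg/kg i.m.; telazole or ketamine i.m.; isoflurane 1.0–3.0% in oxygen), intubated, mechanically ventilated and kept at 37±0.8°C. ECG, blood pressure, pulse oximetry and respiration rate were monitored throughout the imaging study after i.v. radiotracer.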

[4] = Humanized time-integrated activity coefficients; type: in vivo, rhesus macaques
Procedure, shortened: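 Six rhesus macaques (3 female, 3 male) received the radiolabelled test compound intravenously, followed by whole-body PET/CT. Organ activity came from 3D VOIs drawn on PET images. Time–activity curves were fitted mono-exponentially, or by a linear fit of log activity for one animal with two scans. Coefficients were scaled by human/macaque whole-body-normalised organ mass ratios, using CT-derived macaque organ masses and the OLINDA/EXM 73.7-kg adult male model.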

[5] = Stability of radiochemical purity of the product; type: physicochemical; settings: after completion of the synthesis
Procedure, shortened: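 Final product was in 0.9% saline adjusted to pH 6–8 and sterile-filtered. Radiochemical purity was followed after end of synthesis by HPLC: Supelcogel C-610H column (30 cm × 7.8 mm), 20 mM aqueous phosphoric acid, 0.5 mL/min, UV and radioactivity detection.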

O=C(O)C[18F] [^18F-FACE, ^18F-fluoroacetate]
^18F-fluorocitrate anabolite ([1]; 3-h study): not detectable
fraction of total radioactivity in urine as ^18F-FACE ([1]; urine collected at 120–150 min): 72.4%
fraction of total radioactivity in urine as ^18F-fluoride ([1]; urine collected at 120–150 min): 27.6%
accumulation in the myocardium ([2]; PET): Some accumulation
accumulation or retention in the brain ([2]; PET): No significant accumulation or retention
uptake of radioactivity (free ^18F-fluoride) in bones / skeletal structures ([2]; PET, over 2 to 3 h post-injection): insignificant; also recorded: limited
radioactivity concentration in liver ([2]; at 5 min): 0.040 % ID/g
level of radioactivity in the blood ([2]; within 5 min after i.v. injection): 0.040±0.02 % ID/g
changes in ECG (cardiac rhythm, electrical activity) ([3]; administration to 180 min post-injection): None of the animals injected with ^18F-FACE demonstrated any significant changes in cardiac rhythm or electrical activity patterns; also recorded: no significant changes to the ECG
ECG PR ([3]; time 1 min): 0.11 ± 0.01 s
ECG QRS ([3]; time 1 min): 0.05 ± 0.01 s
ECG QT ([3]; time 1 min): 0.35 ± 0.04 s
ECG ST ([3]; time 1 min): 0.80 ± 0.45 s
ECG p ([3]; time 1 min): 0.04 ± 0.01 s
Heart rate ([3]; time 1 min): 88±8 per minute
ECG PR ([3]; time 2 min): 0.11 ± 0.01 s
ECG QRS ([3]; time 2 min): 0.04 ± 0.00 s
ECG QT ([3]; time 2 min): 0.34 ± 0.05 s
ECG ST ([3]; time 2 min): 1.00 ± 0.50 s
ECG p ([3]; time 2 min): 0.04 ± 0.00 s
Heart rate ([3]; time 2 min): 88±8 per minute
ECG PR ([3]; time 5 min): 0.11 ± 0.02 s
ECG QRS ([3]; time 5 min): 0.04 ± 0.01 s
ECG QT ([3]; time 5 min): 0.35 ± 0.04 s
ECG ST ([3]; time 5 min): 0.95 ± 0.51 s
ECG p ([3]; time 5 min): 0.04 ± 0.01 s
Heart rate ([3]; time 5 min): 88±7 per minute
ECG PR ([3]; time 16 min): 0.10 ± 0.01 s
ECG QRS ([3]; time 16 min): 0.04 ± 0.00 s
ECG QT ([3]; time 16 min): 0.34 ± 0.04 s
ECG ST ([3]; time 16 min): 0.80 ± 0.41 s
ECG p ([3]; time 16 min): 0.05 ± 0.01 s
Heart rate ([3]; time 16 min): 87±6 per minute
ECG PR ([3]; time 32 min): 0.11 ± 0.01 s
ECG QRS ([3]; time 32 min): 0.04 ± 0.00 s
ECG QT ([3]; time 32 min): 0.34 ± 0.03 s
ECG ST ([3]; time 32 min): 0.60 ± 0.38 s
ECG p ([3]; time 32 min): 0.05 ± 0.01 s
Heart rate ([3]; time 32 min): 89±7 per minute
ECG PR ([3]; time 60 min): 0.11 ± 0.01 s
ECG QRS ([3]; time 60 min): 0.04 ± 0.01 s
ECG QT ([3]; time 60 min): 0.34 ± 0.04 s
ECG ST ([3]; time 60 min): 0.70 ± 0.54 s
ECG p ([3]; time 60 min): 0.04 ± 0.00 s
Heart rate ([3]; time 60 min): 89±7 per minute
ECG PR ([3]; time 90 min): 0.11 ± 0.01 s
ECG QRS ([3]; time 90 min): 0.04 ± 0.00 s
ECG QT ([3]; time 90 min): 0.34 ± 0.03 s
ECG ST ([3]; time 90 min): 0.70 ± 0.54 s
ECG p ([3]; time 90 min): 0.04 ± 0.01 s
Heart rate ([3]; time 90 min): 87±5 per minute
ECG PR ([3]; time 120 min): 0.11 ± 0.01 s
ECG QRS ([3]; time 120 min): 0.05 ± 0.01 s
ECG QT ([3]; time 120 min): 0.33 ± 0.03 s
ECG ST ([3]; time 120 min): 0.60 ± 0.38 s
ECG p ([3]; time 120 min): 0.04 ± 0.01 s
Heart rate ([3]; time 120 min): 88±3 per minute
ECG PR ([3]; time 180 min): 0.10 ± 0.01 s
ECG QRS ([3]; time 180 min): 0.04 ± 0.00 s
ECG QT ([3]; time 180 min): 0.34 ± 0.03 s
ECG ST ([3]; time 180 min): 0.85 ± 0.63 s
ECG p ([3]; time 180 min): 0.04 ± 0.01 s
Heart rate ([3]; time 180 min): 93±8 per minute
Humanized residence time, Gall bladder ([4]; All, Mean±SD): 0.011 ± 0.005 h
Humanized residence time, Heart ([4]; All, Mean±SD): 0.034 ± 0.017 h
Humanized residence time, Intestines ([4]; All, Mean±SD): 0.319 ± 0.134 h
Humanized residence time, Kidneys ([4]; All, Mean±SD): 0.044 ± 0.013 h
Humanized residence time, Liver ([4]; All, Mean±SD): 0.209 ± 0.171 h
Humanized residence time, Remainder of body ([4]; All, Mean±SD): 1.751 ± 0.363 h
Humanized residence time, Gall bladder ([4]; Female, Mean±SD): 0.016 ± 0.002 h
Humanized residence time, Heart ([4]; Female, Mean±SD): 0.024 ± 0.013 h
Humanized residence time, Kidneys ([4]; Female, Mean±SD): 0.041 ± 0.016 h
Humanized residence time, Liver ([4]; Female, Mean±SD): 0.132 ± 0.082 h
Humanized residence time, Remainder of body ([4]; Female, Mean±SD): 1.724 ± 0.549 h
Humanized residence time, Gall bladder ([4]; Male, Mean±SD): 0.007 ± 0.002 h
Humanized residence time, Heart ([4]; Male, Mean±SD): 0.043 ± 0.016 h
Humanized residence time, Intestines ([4]; Male, Mean±SD): 0.400 ± 0.154 h
Humanized residence time, Kidneys ([4]; Male, Mean±SD): 0.047 ± 0.012 h
Humanized residence time, Liver ([4]; Male, Mean±SD): 0.287 ± 0.220 h
Humanized residence time, Remainder of body ([4]; Male, Mean±SD): 1.778 ± 0.159 h
Humanized residence time, Gall bladder ([4]; animal 1, male): 0.006 h
Humanized residence time, Heart ([4]; animal 1, male): 0.048 h
Humanized residence time, Kidneys ([4]; animal 1, male): 0.061 h
Humanized residence time, Liver ([4]; animal 1, male): 0.505 h
Humanized residence time, Remainder of body ([4]; animal 1, male): 1.706 h
Humanized residence time, Intestines ([4]; animal 1, male, assigned in thirds to small, upper large, lower large intestine): 0.235 h
Humanized residence time, Gall bladder ([4]; animal 2, male): 0.009 h
Humanized residence time, Heart ([4]; animal 2, male): 0.057 h
Humanized residence time, Intestines ([4]; animal 2, male): 0.426 h
Humanized residence time, Kidneys ([4]; animal 2, male): 0.038 h
Humanized residence time, Liver ([4]; animal 2, male): 0.290 h
Humanized residence time, Remainder of body ([4]; animal 2, male): 1.668 h
Humanized residence time, Heart ([4]; animal 3, male): 0.025 h
Humanized residence time, Intestines ([4]; animal 3, male): 0.540 h
Humanized residence time, Kidneys ([4]; animal 3, male): 0.043 h
Humanized residence time, Liver ([4]; animal 3, male): 0.065 h
Humanized residence time, Remainder of body ([4]; animal 3, male): 1.960 h
Humanized residence time, Gall bladder ([4]; animal 4, female): 0.017 h
Humanized residence time, Heart ([4]; animal 4, female): 0.039 h
Humanized residence time, Intestines ([4]; animal 4, female): 0.261 h
Humanized residence time, Kidneys ([4]; animal 4, female): 0.032 h
Humanized residence time, Liver ([4]; animal 4, female): 0.226 h
Humanized residence time, Remainder of body ([4]; animal 4, female): 1.138 h
Humanized residence time, Gall bladder ([4]; animal 5, female): 0.014 h
Humanized residence time, Heart ([4]; animal 5, female): 0.016 h
Humanized residence time, Intestines ([4]; animal 5, female): 0.256 h
Humanized residence time, Kidneys ([4]; animal 5, female): 0.059 h
Humanized residence time, Liver ([4]; animal 5, female): 0.078 h
Humanized residence time, Remainder of body ([4]; animal 5, female): 1.804 h
Humanized residence time, Heart ([4]; animal 6, female): 0.017 h
Humanized residence time, Intestines ([4]; animal 6, female): 0.196 h
Humanized residence time, Kidneys ([4]; animal 6, female): 0.030 h
Humanized residence time, Liver ([4]; animal 6, female): 0.093 h
Humanized residence time, Remainder of body ([4]; animal 6, female): 2.228 h
time the product maintained its radiochemical purity [5]: more than 8 h
